According to ChEMBL document CHEMBL1132701, “Orally active isoxazoline glycoprotein IIb/IIIa antagonists with extended duration of action” (J Med Chem, 1999):

Key:
Canis familiaris [1] = assay: Inhibition of ex vivo platelet aggregation in dogs after 24 hr of administration of iv bolus dose of 0.05 mg/kg; format: functional; conditions: Canis lupus familiaris
Procedure, shortened: (§1)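 Dogs received an iv bolus, mostly 0.025 mg/kg, with some tested at 0.05 mg/kg. Blood was sampled at 1, 5 and 24 h postdose. Ex vivo platelet aggregation was stimulated with ADP (100 μM) and reported as % inhibition; n = 2.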

Homo sapiens = species: Homo sapiens; assay: The compound was tested for their ability to inhibit ADP-stimulated platelet aggregation in human platelet rich plasma; format: functional
Procedure, shortened: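 IC50 for inhibition of ADP-induced aggregation in human platelet-rich plasma, determined in three donors.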

Canis familiaris [2] = assay: Inhibition of ex vivo platelet aggregation in dogs after 24 hr of administration of iv bolus dose of 0.025 mg/kg; format: functional; conditions: Canis lupus familiaris; procedure, shortened: as §1
Canis familiaris [3] = assay: Inhibition of ex vivo platelet aggregation in dogs after 24 hr of administration of oral dose of 0.1 mg/kg; conditions: Canis lupus familiaris
Canis familiaris [4] = assay: Inhibition of ex vivo platelet aggregation in dogs after 1 hr of administration of oral dose of 0.1 mg/kg; conditions: Canis lupus familiaris
Canis familiaris [5] = assay: Inhibition of ex vivo platelet aggregation in dogs after 6 hr of administration of oral dose of 0.1 mg/kg; conditions: Canis lupus familiaris
Canis familiaris [6] = assay: Compounds having IC50 values less than 100 nM in the PRP assay were assessed for their ability to inhibit ex vivo platelet aggregation in dogs after 5 hr of administration of iv bolus dose of 0.025 mg/kg; format: functional; conditions: Canis lupus familiaris; procedure, shortened: as §1
Canis familiaris [7] = species: Canis familiaris; assay: The compound was tested for their ability to inhibit ADP-stimulated platelet aggregation in dog platelet rich plasma; format: functional; conditions: Canis lupus familiaris
[8] = target: Integrin alpha-IIb/beta-3 (Canis familiaris); assay: Dissociation constant for activated Fibrinogen Receptor
[9] = target: Integrin alpha-IIb/beta-3 (Canis familiaris); assay: Dissociation constant for unactivated Fibrinogen Receptor
Canis familiaris [10] = assay: Inhibition of ex vivo platelet aggregation in dogs after 2 hr of administration of oral dose of 0.1 mg/kg; conditions: Canis lupus familiaris

Row | Compound | IC50 (Homo sapiens) [µM] | other results
1 | N=C(N)c1ccc(C2=NOC(CC(=O)NC[C@H](NS(=O)(=O)c3ccccc3Br)C(=O)O)C2)cc1 (stereo partly specified) | 0.036 | inhibition in vivo at 0.05 mg/kg (Canis familiaris [1]): 100%
2 | Cc1cccc(S(=O)(=O)N[C@@H](CNC(=O)C[C@@H]2CC(c3ccc(C(=N)N)cc3)=NO2)C(=O)O)c1 | 0.035 | 
3 | N=C(N)c1ccc(C2=NOC(CC(=O)NC[C@H](NS(=O)(=O)c3ccc(Br)cc3)C(=O)O)C2)cc1 (stereo partly specified) | 0.051 | 
4 | CC(C)CNS(=O)(=O)N[C@@H](CNC(=O)CC1CC(c2ccc(C(=N)N)cc2)=NO1)C(=O)O (stereo partly specified) | 0.052 | 
5 | Cc1ccc(NS(=O)(=O)N[C@@H](CNC(=O)CC2CC(c3ccc(C(=N)N)cc3)=NO2)C(=O)O)cc1 (stereo partly specified) | 0.072 | 
6 | N=C(N)c1ccc(C2=NOC(CC(=O)NC[C@H](NS(=O)(=O)c3cccs3)C(=O)O)C2)cc1 (stereo partly specified) | 0.024 | 
7 | Cn1cnc(S(=O)(=O)N[C@@H](CNC(=O)CC2CC(c3ccc(C(=N)N)cc3)=NO2)C(=O)O)c1 (stereo partly specified) | 0.11 | 
8 | N=C(N)c1ccc(C2=NOC(CC(=O)NC[C@H](NS(=O)(=O)c3ccc4ccccc4c3)C(=O)O)C2)cc1 (stereo partly specified) | 0.14 | 
9 | N=C(N)c1ccc(C2=NOC(CC(=O)NC[C@H](NS(=O)(=O)c3ccccc3-c3ccccc3)C(=O)O)C2)cc1 (stereo partly specified) | 0.08 | inhibition in vivo at 0.025 mg/kg (Canis familiaris [2]): 65%
10 | CCCc1ccc(S(=O)(=O)N[C@@H](CNC(=O)CC2CC(c3ccc(C(=N)N)cc3)=NO2)C(=O)O)cc1 (stereo partly specified) | 0.13 | 
11 | CCCS(=O)(=O)N[C@@H](CNC(=O)CC1CC(c2ccc(C(=N)N)cc2)=NO1)C(=O)O (stereo partly specified) | 0.017 | 
12 | N=C(N)c1ccc(C2=NOC(CC(=O)NC[C@H](NS(=O)(=O)c3ccccc3C(F)(F)F)C(=O)O)C2)cc1 (stereo partly specified) |  | inhibition in vivo at 0.025 mg/kg (Canis familiaris [2]): 45%
13 | Cc1ccc(S(=O)(=O)N[C@@H](CNC(=O)CC2CC(c3ccc(C(=N)N)cc3)=NO2)C(=O)O)o1 (stereo partly specified) | 0.16 | 
14 | Cc1ccccc1S(=O)(=O)N[C@@H](CNC(=O)C[C@H]1CC(c2ccc(C(=N)N)cc2)=NO1)C(=O)O | 0.13 | inhibition in vivo at 0.1 mg/kg (Canis familiaris [3]): 65%; inhibition in vivo at 0.1 mg/kg (Canis familiaris [4]): 39%; inhibition in vivo at 0.1 mg/kg (Canis familiaris [5]): 92%
15 | CN(Cc1ccccc1)S(=O)(=O)N[C@@H](CNC(=O)CC1CC(c2ccc(C(=N)N)cc2)=NO1)C(=O)O (stereo partly specified) | 0.086 | 
16 | N=C(N)c1ccc(C2=NOC(CC(=O)NC[C@H](NS(=O)(=O)c3ccc(C(F)(F)F)cc3)C(=O)O)C2)cc1 (stereo partly specified) | 0.17 | 
17 | Cc1noc(C)c1S(=O)(=O)N[C@@H](CNC(=O)CC1CC(c2ccc(C(=N)N)cc2)=NO1)C(=O)O (stereo partly specified) | 0.034 | inhibition in vivo at 0.025 mg/kg (Canis familiaris [2]): 33%
18 | Cc1nc(C)c(S(=O)(=O)N[C@@H](CNC(=O)CC2CC(c3ccc(C(=N)N)cc3)=NO2)C(=O)O)s1 (stereo partly specified) | 0.036 | inhibition in vivo at 0.025 mg/kg (Canis familiaris [2]): 8%; inhibition in vivo at 0.025 mg/kg (Canis familiaris [6]): 54%
19 | Cc1noc(C)c1S(=O)(=O)N[C@H](CNC(=O)C[C@@H]1CC(c2ccc(C(=N)N)cc2)=NO1)C(=O)O | 0.12 | IC50 (Canis familiaris [7]): 0.17 µM; Kd [8]: 0.186 µM; Kd [9]: 0.253 µM
20 | N=C(N)c1ccc(C2=NO[C@@H](CC(=O)NC[C@H](NS(=O)(=O)c3ccccc3Br)C(=O)O)C2)cc1 | 0.036 | inhibition in vivo at 0.1 mg/kg (Canis familiaris [3]): 40%; inhibition in vivo at 0.1 mg/kg (Canis familiaris [10]): 29%; inhibition in vivo at 0.1 mg/kg (Canis familiaris [5]): 73%
21 | N=C(N)c1ccc(C2=NOC(CC(=O)NC[C@H](NS(=O)(=O)c3cccc(C(F)(F)F)c3)C(=O)O)C2)cc1 (stereo partly specified) | 0.12 | 
22 | N=C(N)c1ccc(C2=NO[C@@H](CC(=O)NC[C@H](NS(=O)(=O)c3ccccc3)C(=O)O)C2)cc1 | 0.19 | 
